Format in all cases: functional
In experiment [1] the test system is Escherichia coli. Briefly: Antibacterial activity against Escherichia coli ATCC 25922 by microbroth dilution technique. Put shortly: (§1)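 Read-out was the minimum inhibitory concentration (MIC), found by broth microdilution.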
(Broth dilution looks for growth in wells or tubes with falling amounts of substance.)

In experiment [2] the test system is Escherichia coli. Briefly: Antibacterial activity against Escherichia coli ATCC 35218 by microbroth dilution technique. In short, it runs like this: as §1
Experiment [3] concerns Staphylococcus aureus. Briefly: Antibacterial activity against methicillin-resistant Staphylococcus aureus ATCC 43300 by microbroth dilution technique.
The test system of experiment [4] is Staphylococcus aureus. Briefly: Antibacterial activity against Staphylococcus aureus ATCC 25923 by microbroth dilution technique. In short, it runs like this: as §1
In experiment [5] the test system is Staphylococcus aureus. Briefly: Antibacterial activity against methicillin-susceptible Staphylococcus aureus ATCC 29213 by microbroth dilution technique. Put shortly:
as §1

Experiment [6] has as its system Staphylococcus epidermidis. Briefly: Antibacterial activity against Staphylococcus epidermidis ATCC 12228 by microbroth dilution technique. Put shortly:
as §1

≈ marks a conversion by molar mass, not a printed value. Some results are limits rather than exact numbers.

For orientation: MIC means the lowest concentration that inhibits growth of the organism. Low readings indicate greater potency, high ones weaker potency.

Take `CCCC[C@H](CN(O)C=O)C(=O)N1CC=C[C@H]1C(=O)Nc1nnc(C(F)(F)F)s1`: the MIC was > 64 µg/mL in the experiment on Escherichia coli [1]; > 64 µg/mL against Escherichia coli [2]; 8 µg/mL (≈ 18.4 µM) with Staphylococcus aureus [3]; 32 µg/mL (≈ 73.5 µM) in the experiment with Staphylococcus aureus [4]; 16 µg/mL (≈ 36.7 µM) against Staphylococcus aureus [5]; 16 µg/mL (≈ 36.7 µM) in experiment [6].

Consider `CCCC[C@H](CN(O)C=O)C(=O)N1CC=C[C@H]1C(=O)Nc1ccc(F)c[n+]1[O-]`, for which the MIC was > 64 µg/mL with Escherichia coli [1]; 64 µg/mL (≈ 162 µM) against Escherichia coli [2]; 0.5 µg/mL (≈ 1.27 µM) against Staphylococcus aureus [3]; 0.5 µg/mL (≈ 1.27 µM) against Staphylococcus aureus [4]; 1 µg/mL (≈ 2.54 µM) against Staphylococcus aureus [5]; 1 µg/mL (≈ 2.54 µM) in experiment [6].

With `CC1(C)S[C@@H]2[C@H](NC(=O)Cc3ccccc3)C(=O)N2[C@H]1C(=O)O` [PENICILLIN G], the MIC was > 64 µg/mL against Escherichia coli [1]; > 64 µg/mL against Escherichia coli [2]; 64 µg/mL (≈ 191 µM) in the experiment on Staphylococcus aureus [3]; 0.0625 µg/mL (≈ 0.187 µM) with Staphylococcus aureus [4]; 1 µg/mL (≈ 2.99 µM) against Staphylococcus aureus [5]; 2 µg/mL (≈ 5.98 µM) in experiment [6].

For `CCCC[C@H](CN(O)C=O)C(=O)N1CC=C[C@H]1C(=O)Nc1ccc(Br)cc1`, the MIC was > 64 µg/mL with Escherichia coli [1]; > 64 µg/mL in the experiment with Escherichia coli [2]; 0.5 µg/mL (≈ 1.14 µM) with Staphylococcus aureus [3]; 4 µg/mL (≈ 9.13 µM) with Staphylococcus aureus [4]; 1 µg/mL (≈ 2.28 µM) in the experiment with Staphylococcus aureus [5]; 2 µg/mL (≈ 4.56 µM) in experiment [6].

Turning to `CCCC[C@H](CN(O)C=O)C(=O)N1CC=C[C@H]1C(=O)N1CCOCC1`, the MIC in the experiment on Escherichia coli [1] was > 64 µg/mL; with Escherichia coli [2] it was > 64 µg/mL; with Staphylococcus aureus [3], 32 µg/mL (≈ 90.5 µM); against Staphylococcus aureus [4], > 64 µg/mL; against Staphylococcus aureus [5] it was > 64 µg/mL; in experiment [6] it was > 64 µg/mL.

Take `CCCC[C@H](CN(O)C=O)C(=O)N1CCC[C@H]1C(=O)Nc1ccc(F)c[n+]1[O-]`: the MIC against Escherichia coli [1] stood at 64 µg/mL (≈ 161 µM); in the experiment with Escherichia coli [2] it was 64 µg/mL (≈ 161 µM); against Staphylococcus aureus [3], 0.5 µg/mL (≈ 1.26 µM); with Staphylococcus aureus [4] it was 0.25 µg/mL (≈ 0.631 µM); in the experiment with Staphylococcus aureus [5] it was 1 µg/mL (≈ 2.52 µM); in experiment [6], 0.5 µg/mL (≈ 1.26 µM).

Consider `CCCC[C@H](CN(O)C=O)C(=O)N1CC=C[C@H]1C(=O)Nc1ccccc1`, for which the MIC against Escherichia coli [1] is > 64 µg/mL; with Escherichia coli [2], 64 µg/mL (≈ 178 µM); in the experiment with Staphylococcus aureus [3] it was 1 µg/mL (≈ 2.78 µM); against Staphylococcus aureus [4] it was 4 µg/mL (≈ 11.1 µM); against Staphylococcus aureus [5], 8 µg/mL (≈ 22.3 µM); in experiment [6], 2 µg/mL (≈ 5.56 µM).

For the compound `CN[C@H](CC(C)C)C(=O)N[C@H]1C(=O)N[C@@H](CC(N)=O)C(=O)N[C@H]2C(=O)N[C@H]3C(=O)N[C@H](C(=O)N[C@H](C(=O)O)c4cc(O)cc(O)c4-c4cc3ccc4O)[C@H](O)c3ccc(c(Cl)c3)Oc3cc2cc(c3O[C@@H]2O[C@H](CO)[C@@H](O)[C@H](O)[C@H]2O[C@H]2C[C@](C)(N)[C@H](O)[C@H](C)O2)Oc2ccc(cc2Cl)[C@H]1O` [VANCOMYCIN], the MIC in the experiment on Escherichia coli [1] and in the experiment with Escherichia coli [2] was > 64 µg/mL in each case.

On to `CC(=O)NC[C@H]1CN(c2ccc(N3CCOCC3)c(F)c2)C(=O)O1` [LINEZOLID], for which the values for the MIC (in the experiment on Escherichia coli [1]; against Escherichia coli [2]; in experiment [6]) were > 64 µg/mL, > 64 µg/mL and 0.5 µg/mL (≈ 1.48 µM), respectively.

As to `CCCC[C@H](CN(O)C=O)C(=O)N1CC=C[C@H]1C(=O)Nc1ccc([N+](=O)[O-])cc1`, the MIC in the experiment with Escherichia coli [1] was > 64 µg/mL; against Escherichia coli [2], 32 µg/mL (≈ 79.1 µM); against Staphylococcus aureus [3], 0.5 µg/mL (≈ 1.24 µM); in the experiment on Staphylococcus aureus [4], 0.5 µg/mL (≈ 1.24 µM); in the experiment with Staphylococcus aureus [5], 2 µg/mL (≈ 4.95 µM); in experiment [6] it was 0.5 µg/mL (≈ 1.24 µM).

In the case of `CCCC[C@H](CN(O)C=O)C(=O)N1CC=C[C@H]1C(=O)Nc1cccc(Br)c1`, the MIC against Escherichia coli [1] is 64 µg/mL (≈ 146 µM); against Escherichia coli [2], 16 µg/mL (≈ 36.5 µM); against Staphylococcus aureus [3] it was 0.125 µg/mL (≈ 0.285 µM); with Staphylococcus aureus [4], 8 µg/mL (≈ 18.3 µM); in the experiment on Staphylococcus aureus [5], 1 µg/mL (≈ 2.28 µM); in experiment [6], 1 µg/mL (≈ 2.28 µM).

Turning to `CCCC[C@H](CN(O)C=O)C(=O)N1CC=C[C@H]1C(=O)Nc1ccc(F)cc1`, the MIC was > 64 µg/mL against Escherichia coli [1]; 64 µg/mL (≈ 170 µM) against Escherichia coli [2]; 1 µg/mL (≈ 2.65 µM) against Staphylococcus aureus [3]; 2 µg/mL (≈ 5.3 µM) with Staphylococcus aureus [4]; 2 µg/mL (≈ 5.3 µM) in the experiment with Staphylococcus aureus [5]; 4 µg/mL (≈ 10.6 µM) in experiment [6].

In the case of `CCCC[C@H](CN(O)C=O)C(=O)N1CC=C[C@H]1C(=O)Nc1ccccc1Br`, the MIC against Escherichia coli [1] is > 64 µg/mL; against Escherichia coli [2], > 64 µg/mL; in the experiment with Staphylococcus aureus [3] it was 1 µg/mL (≈ 2.28 µM); with Staphylococcus aureus [4] it was 32 µg/mL (≈ 73 µM); against Staphylococcus aureus [5], 4 µg/mL (≈ 9.13 µM); in experiment [6] it was 8 µg/mL (≈ 18.3 µM).

For the compound `CCCC[C@H](CN(O)C=O)C(=O)N1CC=C[C@H]1C(=O)NC1CC1`, the MIC was determined as 64 µg/mL (≈ 198 µM) with Escherichia coli [1]; 32 µg/mL (≈ 99 µM) against Escherichia coli [2]; 2 µg/mL (≈ 6.18 µM) with Staphylococcus aureus [3]; 64 µg/mL (≈ 198 µM) against Staphylococcus aureus [4]; 32 µg/mL (≈ 99 µM) against Staphylococcus aureus [5]; 4 µg/mL (≈ 12.4 µM) in experiment [6].

`CCCC[C@H](CN(O)C=O)C(=O)N1CC=C[C@H]1C(=O)Nc1ccc(F)cn1`: the MIC against Escherichia coli [1] is > 64 µg/mL; against Escherichia coli [2], 64 µg/mL (≈ 169 µM); against Staphylococcus aureus [3], 0.25 µg/mL (≈ 0.661 µM); in the experiment with Staphylococcus aureus [4], 0.5 µg/mL (≈ 1.32 µM); with Staphylococcus aureus [5] it was 1 µg/mL (≈ 2.64 µM); in experiment [6] it was 0.5 µg/mL (≈ 1.32 µM).

On to `CCCC[C@H](CN(O)C=O)C(=O)N1CC=C[C@H]1C(=O)Nc1ccccn1`, for which the MIC against Escherichia coli [1] was > 64 µg/mL; in the experiment with Escherichia coli [2], 32 µg/mL (≈ 88.8 µM); in the experiment with Staphylococcus aureus [3] it was 0.125 µg/mL (≈ 0.347 µM); against Staphylococcus aureus [4], 0.125 µg/mL (≈ 0.347 µM); against Staphylococcus aureus [5] it was 1 µg/mL (≈ 2.77 µM); in experiment [6], 0.5 µg/mL (≈ 1.39 µM).

Regarding `CCCC[C@H](CN(O)C=O)C(=O)N1CC=C[C@H]1C(=O)Nc1ccc(Cl)cc1`, the minimum inhibitory concentration (MIC) against Escherichia coli [1] was > 64 µg/mL; against Escherichia coli [2], > 64 µg/mL; against Staphylococcus aureus [3], 1 µg/mL (≈ 2.54 µM); against Staphylococcus aureus [4] it was 8 µg/mL (≈ 20.3 µM); in the experiment with Staphylococcus aureus [5], 2 µg/mL (≈ 5.08 µM); in experiment [6], 4 µg/mL (≈ 10.2 µM).

Take `CCCC[C@H](CN(O)C=O)C(=O)N1CC=C[C@H]1C(=O)N[C@H](C)c1ccccc1`: the MIC against Escherichia coli [1] is > 64 µg/mL; in the experiment on Escherichia coli [2] it was > 64 µg/mL; against Staphylococcus aureus [3] it was 2 µg/mL (≈ 5.16 µM); in the experiment on Staphylococcus aureus [4], 4 µg/mL (≈ 10.3 µM); against Staphylococcus aureus [5], 16 µg/mL (≈ 41.3 µM); in experiment [6] it was 4 µg/mL (≈ 10.3 µM).

For `CCCC[C@H](CN(O)C=O)C(=O)N1CC=C[C@H]1C(=O)N[C@@H](C)c1ccccc1`, the MIC is > 64 µg/mL against Escherichia coli [1]; > 64 µg/mL in the experiment on Escherichia coli [2]; 8 µg/mL (≈ 20.6 µM) in the experiment with Staphylococcus aureus [3]; 4 µg/mL (≈ 10.3 µM) in the experiment with Staphylococcus aureus [4]; 16 µg/mL (≈ 41.3 µM) with Staphylococcus aureus [5]; 8 µg/mL (≈ 20.6 µM) in experiment [6].

Consider `CCCC[C@H](CN(O)C=O)C(=O)N1CC=C[C@H]1C(=O)Nc1ccccc1Cl`, for which the MIC against Escherichia coli [1] was > 64 µg/mL; against Escherichia coli [2], 64 µg/mL (≈ 162 µM); against Staphylococcus aureus [3], 0.25 µg/mL (≈ 0.635 µM); against Staphylococcus aureus [4], 0.5 µg/mL (≈ 1.27 µM); against Staphylococcus aureus [5], 2 µg/mL (≈ 5.08 µM); in experiment [6], 1 µg/mL (≈ 2.54 µM).

`O=C(O)c1cn(C2CC2)c2cc(N3CCNCC3)c(F)cc2c1=O` [CIPROFLOXACIN]: the MIC against Escherichia coli [1] is < 0.0312 µg/mL; in the experiment on Escherichia coli [2] it was < 0.0312 µg/mL; against Staphylococcus aureus [3], 1 µg/mL (≈ 3.02 µM); against Staphylococcus aureus [4] it was 0.5 µg/mL (≈ 1.51 µM); with Staphylococcus aureus [5], 0.5 µg/mL (≈ 1.51 µM); in experiment [6], 0.25 µg/mL (≈ 0.754 µM).

As to `CCCC[C@H](CN(O)C=O)C(=O)N1CC=C[C@H]1C(=O)Nc1ncc(C)s1`, the MIC against Escherichia coli [1] worked out at 32 µg/mL (≈ 84.1 µM); in the experiment with Escherichia coli [2], 16 µg/mL (≈ 42.1 µM); with Staphylococcus aureus [3], 0.125 µg/mL (≈ 0.329 µM); with Staphylococcus aureus [4] it was 0.0625 µg/mL (≈ 0.164 µM); against Staphylococcus aureus [5], 0.25 µg/mL (≈ 0.657 µM); in experiment [6] it was 0.25 µg/mL (≈ 0.657 µM).

For `CCCC[C@H](CN(O)C=O)C(=O)N1CC=C[C@H]1C(=O)Nc1ccc(OC)cc1`, the minimum inhibitory concentration (MIC) in the experiment on Escherichia coli [1] was > 64 µg/mL; in the experiment with Escherichia coli [2], > 64 µg/mL; with Staphylococcus aureus [3] it was 1 µg/mL (≈ 2.57 µM); against Staphylococcus aureus [4], 0.5 µg/mL (≈ 1.28 µM); with Staphylococcus aureus [5], 2 µg/mL (≈ 5.14 µM); in experiment [6], 2 µg/mL (≈ 5.14 µM).

For the origin of these results see ChEMBL document CHEMBL1158632, “Design, synthesis, and antibacterial activity of 2,5-dihydropyrrole formyl hydroxyamino derivatives as novel peptide deformylase inhibitors” (2010).
